Data: ChEMBL document CHEMBL4831507, “Development of FABP4/5 inhibitors with potential therapeutic effect on type 2 Diabetes Mellitus” (Eur J Med Chem, 2021)
pIC50, pKd: −log10 of the molar value. Calls of active or inactive are those of the source. The rule behind the calls is not given here.

Experiments:
[1] = biological target: T1, Fatty acid-binding protein, adipocyte (Homo sapiens, UniProt P15090); assay: Displacement of 1,8-ANS from FABP4 (unknown origin) at 25 uM incubated for 3 mins by fluorescence based analysis relative to control
How it was run: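 Single-concentration percent inhibition in the 1,8-ANS displacement assay with FABP4. Compound incubated with protein and probe in phosphate buffer for 3 min at room temperature; fluorescence read at ex 370/em 470 nm.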
Target sequence in this assay (P15090 2-132 limits assumed): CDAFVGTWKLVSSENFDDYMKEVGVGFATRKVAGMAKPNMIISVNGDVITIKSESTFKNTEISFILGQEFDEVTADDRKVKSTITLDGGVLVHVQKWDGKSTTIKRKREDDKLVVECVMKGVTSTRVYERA

[2] = biological target: T1, Fatty acid-binding protein, adipocyte; assay: Displacement of 1,8-ANS from FABP4 (unknown origin) incubated for 3 mins by fluorescence based analysis
How it was run: (§1)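 1,8-ANS displacement using purified recombinant FABP3, FABP4 or FABP5. Compound incubated with protein and 1,8-ANS in phosphate buffer for 3 min at room temperature. Fluorescence read at ex 370/em 470 nm. IC50 by nonlinear regression, mean ± SD of three independent experiments.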
Target sequence in this assay (P15090 whole entry): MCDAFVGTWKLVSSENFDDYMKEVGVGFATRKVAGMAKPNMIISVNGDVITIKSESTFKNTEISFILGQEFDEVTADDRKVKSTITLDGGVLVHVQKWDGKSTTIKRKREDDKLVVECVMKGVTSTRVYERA

[3] = test system: 3T3-L1; assay: Cytotoxicity against mouse 3T3-L1 cells assessed as reduction in cell viability at 100 uM incubated for 24 hrs by CCK8 assay; format: cell-based; conditions: 3t3-l1, 24 h
[4] = test system: Mus musculus; assay: Improvement in lipid homeostasis in C57BL/KsJ-db/db mouse assessed as effect on total cholesterol level in serum at 50 mg/kg, po administered for 8 weeks; format: functional, organism-based
How it was run: (§2)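 Male db/db mice, 6 weeks old, 10 per group, dosed 50 mg/kg by gavage daily for 8 weeks; vehicle 0.5% CMC-Na. Lean littermates received vehicle. Body weight recorded twice weekly; 6-h fasting tail glucose by glucometer weekly. OGTT on day 45: overnight fast, glucose 0.5 g/kg by gavage. ITT on day 51: 6-h fast, insulin 0.85 IU/kg ip. Glucose AUC calculated. Final serum taken after 6-h fast; HDL-C, LDL-C, TG, TCH and FABP4 measured by kits. Liver Akt and p-Akt(Ser473) by western blot.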

[5] = Cmax in ICR mouse at 3 mg/kg, po and 1 mg/kg, iv measured for 24 hrs by LC-MS/MS analysis; format: ADME, organism-based; design: time 24 hrs, dose 3 mg/kg; conditions: in vivo
How it was run: (§3)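 Male ICR mice, 20-25 g, three per group. Oral dose 3 mg/kg in PBS with 5% DMSO and 0.5% HPMC; iv dose 1 mg/kg in DMSO/EtOH/PEG300/NaCl (5/5/40/50). Blood sampled at 0.25, 0.5, 1, 2, 4, 8 and 24 h. Plasma drug measured by LC-MS/MS. Mean ± SEM, n = 3.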

[6] = biological target: T1, Fatty acid-binding protein, adipocyte; assay: Binding affinity to FABP4 (unknown origin) by microscale thermophoresis analysis
Target sequence in this assay (P15090 whole entry): as above

[7] = Oral bioavailability in ICR mouse at 3 mg/kg measured for 24 hrs by LC-MS/MS analysis; format: ADME, organism-based; conditions: in vivo; how it was run: as §3
[8] = test system: Mus musculus; assay: Improvement in lipid homeostasis in C57BL/KsJ-db/db mouse assessed as effect on triglyceride level in serum at 50 mg/kg, po administered for 8 weeks; format: functional, organism-based; how it was run: as §2
[9] = test system: Mus musculus; assay: Antidiabetic activity in C57BL/KsJ-db/db mouse assessed as improvement in insulin resistance at 50 mg/kg, po administered for 51 days by insulin tolerance test; format: functional, organism-based; conditions: time 51.0 day; how it was run: as §2
[10] = test system: Mus musculus; assay: Antidiabetic activity in C57BL/KsJ-db/db mouse assessed as reduction in fasting blood glucose level at 50 mg/kg, po administered for 7 weeks; format: functional; conditions: 1176 h; how it was run: as §2
[11] = Half life in ICR mouse at 3 mg/kg, po measured for 24 hrs by LC-MS/MS analysis; format: ADME, organism-based; conditions: in vivo; how it was run: as §3
[12] = test system: Mus musculus; assay: Antidiabetic activity in C57BL/KsJ-db/db mouse assessed as improvement in glucose metabolism at 50 mg/kg, po administered for 45 days by oral glucose tolerance test; format: functional, organism-based; conditions: time 45.0 day; how it was run: as §2
[13] = Metabolic stability in mouse liver microsomes assessed as half life at 0.1 uM preincubated for 10 mins followed by NADPH addition and measured for 60 mins by LC-MS/MS analysis; format: ADME, Microsome; conditions: time 70 min
How it was run: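 Mouse liver microsomes 0.33 mg/mL in 0.1 M Tris pH 7.4 with 5 mM MgCl₂, 0.01% DMSO and 0.005% BSA. Compound final […]. Preincubated 10 min at 37 °C; reaction started with 1 mM NADPH. Samples at 0, 7, 17, 30 and 60 min quenched with cold methanol, then analysed by LC-MS/MS.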

[14] = AUC in ICR mouse at 3 mg/kg, po measured for 24 hrs by LC-MS/MS analysis; format: ADME, organism-based; design: dose 3 mg/kg, time 24 hrs; conditions: in vivo; how it was run: as §3
[15] = test system: 3T3-L1; assay: Anti-lipolytic activity in mouse 3T3-L1 cells assessed as inhibition of forskolin-stimulated glycerol release at 80 uM preincubated for 24 hrs followed by forskolin stimulation for 1 hr; format: functional, cell-based; conditions: time 25.0 hrs
[16] = test system: THP-1; assay: Cytotoxicity against human THP-1 cells assessed as reduction in cell viability at 50 uM incubated for 24 hrs by CCK8 assay; format: cell-based; conditions: thp-1, 24 h
[17] = Clearance in ICR mouse at 3 mg/kg, po and 1 mg/kg, iv measured for 24 hrs by LC-MS/MS analysis; format: ADME, organism-based; conditions: in vivo; how it was run: as §3
[18] = Half life in ICR mouse at 1 mg/kg, iv measured for 24 hrs by LC-MS/MS analysis; format: ADME, organism-based; conditions: in vivo; how it was run: as §3
[19] = test system: THP-1; assay: Antiinflammatory activity against LPS-induced human THP-1 cells assessed as inhibition of MCP-1 gene expression at 25 uM incubated for 18 hrs followed by LPS-stimulation and measured after 6 hrs by qRT-PCR analysis; format: functional, cell-based; conditions: time 24.0 hrs
How it was run: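 THP-1 cells (1 per 48-well, 3*10⁵) differentiated with 100 nM PMA for 24 h, then washed with PBS. Compound at […] or 0.1% DMSO for 18 h, then 100 ng/ml LPS for 6 h. RNA extracted with TRIzol. MCP-1 mRNA by RT-qPCR, 2^-ΔΔCT method.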

[20] = test system: Mus musculus; assay: Reduction in FABP4 level in serum of C57BL/KsJ-db/db mouse at 50 mg/kg, po administered for 8 weeks; format: functional, organism-based; how it was run: as §2
[21] = test system: 3T3-L1; assay: Inhibition of FABP4 secretion in mouse 3T3-L1 cells assessed as reduction in FABP4 level in conditioned medium at 50 uM incubated for 24 hrs by immunoblotting analysis; format: functional, cell-based
How it was run: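 Mature 3T3-L1 adipocytes starved for 6 h in DMEM with 0.5% BSA, then treated with compound at […] for 24 h. Conditioned medium ultrafiltered; lysate and medium protein measured by BCA. FABP4 immunoblotted with GAPDH, ECL detection, densitometry. Three independent experiments.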

[22] = test system: Mus musculus; assay: Improvement in lipid homeostasis in C57BL/KsJ-db/db mouse assessed as increase in high density cholesterol level in serum at 50 mg/kg, po administered for 8 weeks; format: functional, organism-based; how it was run: as §2
[23] = AUC in ICR mouse at 1 mg/kg, iv measured for 24 hrs by LC-MS/MS analysis; format: ADME, organism-based; design: dose 1 mg/kg, time 24 hrs; conditions: in vivo; how it was run: as §3
[24] = test system: Mus musculus; assay: In vivo activation of […] signaling in C57BL/KsJ-db/db mouse assessed as increase in Akt phosphorylation at Ser473 in liver at 50 mg/kg, po administered for 8 weeks by western blot analysis; format: functional, organism-based; how it was run: as §2
[25] = Toxicity in C57BL/KsJ-db/db mouse assessed as effect on body weight at 50 mg/kg, po administered for 8 weeks; format: organism-based; conditions: in vivo, 1344 h; how it was run: as §2
[26] = biological target: Fatty acid-binding protein, heart (Homo sapiens, UniProt P05413); assay: Displacement of 1,8-ANS from FABP3 (unknown origin) incubated for 3 mins by fluorescence based analysis; how it was run: as §1
[27] = test system: Mus musculus; assay: Improvement in lipid homeostasis in C57BL/KsJ-db/db mouse assessed as reduction in low density cholesterol level in serum at 50 mg/kg, po administered for 8 weeks; format: functional, organism-based; how it was run: as §2
[28] = biological target: Fatty acid-binding protein 5 (Homo sapiens, UniProt Q01469); assay: Displacement of 1,8-ANS from FABP5 (unknown origin) incubated for 3 mins by fluorescence based analysis
Chain of Fatty acid-binding protein 5 (Q01469 whole entry): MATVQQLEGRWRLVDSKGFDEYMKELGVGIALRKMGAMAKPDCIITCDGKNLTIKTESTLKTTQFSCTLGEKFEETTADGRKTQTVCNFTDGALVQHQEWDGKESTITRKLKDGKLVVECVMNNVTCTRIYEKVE

Chain of Fatty acid-binding protein, heart (P05413 whole entry): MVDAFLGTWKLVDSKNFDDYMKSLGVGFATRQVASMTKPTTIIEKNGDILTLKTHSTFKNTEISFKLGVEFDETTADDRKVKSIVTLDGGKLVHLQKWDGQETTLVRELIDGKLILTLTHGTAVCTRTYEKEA

Which results are given for `COc1c(-c2cccc(Cl)c2F)cc(S(=O)(=O)Nc2ccc(F)c(CC(=O)O)c2)c2ccccc12`?
inhibition [1]: 84%; pIC50 [2]: 5.19

Which results are given for `O=C(O)c1cc(NS(=O)(=O)c2ccc(-c3ccc(F)cc3F)c3ccccc23)ccc1F`?
inhibition [1]: 85%; pIC50 [2]: 5.33; Activity [3]: Non-Toxic

What does the source list for `COc1c(-c2ccc(F)cc2F)cc(S(=O)(=O)Nc2ccc(F)c(CC(=O)O)c2)c2ccccc12`?
inhibition [1]: 96%; pIC50 [2]: 5.50

With `O=C(O)c1cc(NS(=O)(=O)c2ccc(-c3ccc(F)cc3Cl)c3ccccc23)ccc1F` as the compound, how does the Activity [4] read?
The Activity was “inactive”.

And the Cmax [5]?
The Cmax was 0.782 µg/mL.

What about the pKd [6] of the same compound?
The pKd was 4.96.

And the bioavailability [7]?
Its bioavailability is 18.4%.

What about the Activity [8] of the same compound?
The Activity was “inactive”.

And the Activity [9]?
The Activity was “Active”.

And the inhibition [1]?
The inhibition was 86%.

What about the inhibition in vivo at 50 mg/kg [10] of the same compound?
The inhibition in vivo at 50 mg/kg was 32.4%.

And the half-life [11]?
Its half-life is 1.36 h.

What about the Activity [12] of the same compound?
The Activity was “Active”.

What about the half-life at 0.1 µM [13] of the same compound?
Its half-life at 0.1 µM is 1.52 h.

And the AUC at 24 h [14]?
The AUC at 24 h was 1.09 µg·h/mL.

What about the Activity [15] of the same compound?
Its Activity is “Active”.

And the Activity [16]?
The Activity was “Non-Toxic”.

And the clearance [17]?
The clearance was 0.524 L/h/kg.

What about the half-life [18] of the same compound?
Its half-life is 2.88 h.

And the pIC50 [2]?
Its pIC50 is 5.33.

What about the Activity [19] of the same compound?
Its Activity is “Active”.

What about the inhibition [20] of the same compound?
The inhibition was “Active”.

And the inhibition [21]?
Its inhibition is “Active”.

What about the Activity [22] of the same compound?
The Activity was “Active”.

And the AUC at 24 h [23]?
Its AUC at 24 h is 1.98 µg·h/mL.

What about the Activity [24] of the same compound?
The Activity was “Active”.

And the Activity [25]?
The Activity was “Non-Toxic”.

And the pIC50 [26]?
Its pIC50 is 3.98.

And the Activity [27]?
The Activity was “Active”.

And the Activity [3]?
The Activity was “Non-Toxic”.

Which inhibition [1] does the source give for `COc1c(-c2ccc(F)cc2)cc(S(=O)(=O)Nc2ccc(F)c(CC(=O)O)c2)c2ccccc12` here?
The inhibition was 95%.

What about the pIC50 [2] of the same compound?
Its pIC50 is 5.33.

Which results are given for `COc1c(-c2ccccc2C)cc(S(=O)(=O)Nc2ccc(F)c(CC(=O)O)c2)c2ccccc12`?
inhibition [1]: 80%; pIC50 [28]: 5.11; pIC50 [2]: 5.29

With `COc1c(-c2ccccc2C(C)C)cc(S(=O)(=O)Nc2ccc(F)c(CC(=O)O)c2)c2ccccc12` as the compound, how does the inhibition [1] read?
The inhibition was 50%.

And the half-life at 0.1 µM [13]?
The half-life at 0.1 µM was 0.252 h.

And the pIC50 [28]?
Its pIC50 is 5.54.

And the Activity [15]?
Its Activity is “Active”.

And the Activity [3]?
Its Activity is “Non-Toxic”.

For `O=C(O)c1cc(NS(=O)(=O)c2ccc(OCCC3CCCCC3)c3ccccc23)ccc1F`, which half-life at 0.1 µM [13] is on record?
The half-life at 0.1 µM was 0.392 h.

What does the source list for `COc1c(-c2ccccc2C(F)(F)F)cc(S(=O)(=O)Nc2ccc(F)c(CC(=O)O)c2)c2ccccc12`?
inhibition [1]: 56%; pIC50 [28]: 5.11

Which inhibition [1] does the source give for `COc1c(-c2cc(Cl)ccc2Cl)cc(S(=O)(=O)Nc2ccc(F)c(CC(=O)O)c2)c2ccccc12` here?
Its inhibition is 52%.

Which results are given for `COc1c(-c2ccc(F)cc2C)cc(S(=O)(=O)Nc2ccc(F)c(C(=O)O)c2)c2ccccc12`?
inhibition [1]: 95%; half-life at 0.1 µM [13]: 1.7 h; pIC50 [28]: 5.05; Activity [15]: inactive; pIC50 [2]: 5.58

With `O=C(O)c1cc(NS(=O)(=O)c2ccc(-c3ccc(C(F)(F)F)cc3)c3ccccc23)ccc1F` as the compound, how does the inhibition [1] read?
The inhibition was 40%.

With `COc1c(-c2ccccc2O)cc(S(=O)(=O)Nc2ccc(F)c(CC(=O)O)c2)c2ccccc12` as the compound, how does the inhibition [1] read?
The inhibition was 86%.

And the pIC50 [2]?
The pIC50 was 5.10.

Which inhibition [1] does the source give for `O=C(O)c1cc(NS(=O)(=O)c2ccc(-c3ccc(F)cc3)c3ccccc23)ccc1F` here?
The inhibition was 80%.

And the pIC50 [2]?
Its pIC50 is 5.11.
